Results published in ChEMBL document CHEMBL1142569, “Two new hepatoprotective stilbene glycosides from Acer mono leaves” (J Nat Prod, 2005).
Calls of active or inactive are those of the source. No cut-off for these calls is given here.

Legend:
[1] = tested on: Hepatocyte; assay: Hepatoprotective activity against H2O2-induced hepatotoxicity in Wistar rat hepatocytes assessed as reduction in glutamic pyruvate transaminase release at 100 uM after 1 hr relative to control; assay type: functional, cell-based
[2] = tested on: Hepatocyte; assay: Hepatoprotective activity against H2O2-induced hepatotoxicity in Wistar rat hepatocytes assessed as reduction in glutamic pyruvate transaminase release after 1 hr relative to control; assay type: functional, cell-based
How it was run: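 Hepatocytes from male Wistar rats were isolated by collagenase perfusion and cultured for one day after plating. Cells were pretreated with or without compound for 1 h, then exposed to 12 mM H2O2 for 1.5 h. GPT released into the medium was measured by the Reitman-Frankel method. Relative protection (%) = 100 × (H2O2-treated − sample)/(H2O2-treated − unchallenged control). Mean ± SD, n = 3.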

SMILES	Activity [1]	Activity [2]
COc1cc(C2Oc3cc([C@H]4Oc5cc(O)cc(O)c5C(=O)[C@@H]4O)ccc3OC2CO)ccc1O (stereo not given in full)	Active	–
O=c1c(O)c(-c2ccc(O)c(O)c2)oc2cc(O)cc(O)c12	–	Active
O=C1C[C@@H](c2ccc(O)cc2)Oc2cc(O[C@@H]3O[C@H](CO)[C@@H](O)[C@H](O)[C@H]3O)cc(O)c21	–	inactive
O=C1C[C@@H](c2ccc(O)c(O)c2)Oc2cc(O)cc(O)c21	–	inactive
COc1cc(/C=C/c2ccc(O)cc2)cc(O[C@@H]2O[C@H](CO)[C@@H](O)[C@H](O)[C@H]2O)c1	–	Active
C[C@@H]1O[C@@H](Oc2c(-c3ccc(O)c(O)c3)oc3cc(O)cc(O)c3c2=O)[C@H](O)[C@H](O)[C@H]1O	–	inactive
COc1cc(/C=C/c2ccc(O)cc2)cc(O[C@@H]2O[C@H](CO[C@@H]3OC[C@](O)(CO)[C@H]3O)[C@@H](O)[C@H](O)[C@H]2O)c1	–	Active
O=C1C[C@@H](c2ccc(O)cc2)Oc2cc(O)cc(O)c21	–	inactive
O=c1ccoc2cc(O[C@@H]3O[C@H](CO)[C@@H](O)[C@H](O)[C@H]3O)cc(O)c12	–	inactive
O=C1C[C@@H](c2ccc(O)c(O)c2)Oc2cc(O[C@@H]3O[C@H](CO)[C@@H](O)[C@H](O)[C@H]3O)cc(O)c21	–	inactive
